Laboratory results published in ChEMBL document CHEMBL3286090, “Cryptocaryol Structure-Activity Relationship Study of Cancer Cell Cytotoxicity and Ability to Stabilize PDCD4” (ACS Med Chem Lett, 2014).
Activity calls are given as the source filed them. No cut-off for these calls is given here.

Key:
MCF7 [1] = experiment: Cytotoxicity against human MCF7 cells after 72 hrs by MTT assay; format: functional, cell-based; conditions: MCF7, 72 h
Outline: (§1)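 Cancer cell lines exposed to compound over a concentration range; viability read by MTT; IC50 in μM derived from dose-response.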

[2] = Cytotoxicity against human H460 cells after 72 hrs by MTT assay; format: functional, cell-based; conditions: NCI-H460, 72 h; outline: as §1
HT-29 [3] = experiment: Cytotoxicity against human HT-29 cells after 72 hrs by MTT assay; format: functional, cell-based; conditions: HT-29, 72 h; outline: as §1
[4] = target: T1, Programmed cell death protein 4 (Homo sapiens) (UniProt Q53EL6); experiment: Inhibition of TPA-induced PDCD4 degradation in human MCF7 cells at 1 uM treated 30 mins before TPA challenge measured after 6 hrs by Western blot analysis relative to TPA treated control; format: cell-based
T1 sequence (whole entry): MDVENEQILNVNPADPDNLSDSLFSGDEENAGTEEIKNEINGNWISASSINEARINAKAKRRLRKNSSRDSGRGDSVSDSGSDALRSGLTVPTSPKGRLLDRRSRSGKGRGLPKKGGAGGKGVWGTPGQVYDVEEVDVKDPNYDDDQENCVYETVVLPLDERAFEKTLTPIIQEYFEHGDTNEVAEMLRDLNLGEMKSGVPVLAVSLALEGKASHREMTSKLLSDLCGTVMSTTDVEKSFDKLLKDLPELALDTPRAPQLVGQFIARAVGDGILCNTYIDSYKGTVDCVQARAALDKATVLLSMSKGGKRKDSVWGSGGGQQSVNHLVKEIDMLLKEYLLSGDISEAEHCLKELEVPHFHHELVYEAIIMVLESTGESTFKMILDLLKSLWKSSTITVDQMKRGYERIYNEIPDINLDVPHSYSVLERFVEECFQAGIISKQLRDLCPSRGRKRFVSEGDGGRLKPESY
Outline: (§2)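 MCF-7 seeded at 100,000 cells/well, grown 24 h, then given cryptocaryol analogues (1 μM) or rapamycin (10 nM). TPA (20 nM) added 30 min later. After a further 6 h, cells scraped and lysed in RIPA. Lysate run on 12% SDS-PAGE, blotted to PVDF, probed for PDCD4 and β-actin, chemiluminescence detection. Signal expressed relative to cells given TPA alone.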

MCF7 [5] = experiment: Potentiation of camptothecin-induced cytotoxicity against human MCF7 cells at 1 nM to 10 uM after 72 hrs by MTT assay; format: functional
MCF7 [6] = experiment: Potentiation of digitoxin-induced cytotoxicity against human MCF7 cells at 1 nM to 10 uM after 72 hrs by MTT assay; format: functional
HT-29 [7] = experiment: Potentiation of camptothecin-induced cytotoxicity against human HT-29 cells at 1 uM after 72 hrs by MTT assay in absence of TPA; format: functional, cell-based
HT-29 [8] = experiment: Potentiation of digitoxin-induced cytotoxicity against human HT-29 cells at 1 uM after 72 hrs by MTT assay in absence of TPA; format: functional, cell-based
Outline: (§3)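 HT-29 cells pretreated for 12 h with cryptocaryol at 1 μM, with rapamycin at 10 nM as the reference stabilizer, then exposed to digitoxin over a concentration range without TPA. The read-out was the digitoxin IC50 under the combination.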

HT-29 [9] = experiment: Potentiation of camptothecin-induced cytotoxicity against human HT-29 cells at 1 nM to 10 uM after 72 hrs by MTT assay; format: functional, cell-based
HT-29 [10] = experiment: Potentiation of camptothecin-induced cytotoxicity against human HT-29 cells at 1 uM after 72 hrs by MTT assay in presence of TPA; format: functional, cell-based
HT-29 [11] = experiment: Potentiation of digitoxin-induced cytotoxicity against human HT-29 cells at 1 nM to 10 uM after 72 hrs by MTT assay; format: functional, cell-based
MCF7 [12] = experiment: Potentiation of camptothecin-induced cytotoxicity against human MCF7 cells at 1 uM treated 30 mins before TPA challenge measured after 72 hrs by MTT assay; format: functional, cell-based
HT-29 [13] = experiment: Potentiation of 5-fluorouracil-induced cytotoxicity against human HT-29 cells after 72 hrs by MTT assay in presence of TPA; format: functional, cell-based
HT-29 [14] = experiment: Potentiation of 5-fluorouracil-induced cytotoxicity against human HT-29 cells after 72 hrs by MTT assay in absence of TPA; format: functional, cell-based
HT-29 [15] = experiment: Potentiation of camptothecin-induced cytotoxicity against human HT-29 cells after 72 hrs by MTT assay in presence of TPA; format: functional, cell-based
[16] = target: T1, Programmed cell death protein 4 (Homo sapiens); experiment: Inhibition of TPA-induced PDCD4 degradation in human MCF7 cells at 10 nM treated 30 mins before TPA challenge measured after 6 hrs by Western blot analysis relative to TPA treated control; format: cell-based; outline: as §2
HT-29 [17] = experiment: Potentiation of camptothecin-induced cytotoxicity against human HT-29 cells after 72 hrs by MTT assay in absence of TPA; format: functional, cell-based
HT-29 [18] = experiment: Potentiation of digitoxin-induced cytotoxicity against human HT-29 cells after 72 hrs by MTT assay in absence of TPA; format: functional, cell-based; outline: as §3
HT-29 [19] = experiment: Potentiation of 5-fluorouracil-induced cytotoxicity against human HT-29 cells after 72 hrs by MTT assay in absence of TPA

Compound	IC50 (MCF7 [1]) [µM]	IC50 [2] [µM]	IC50 (HT-29 [3]) [µM]	Ratio [4]	also measured
CCCCCCCCCCCCCCC[C@@H](O)C[C@H](O)C[C@H](O)C[C@H](O)C[C@H](O)C[C@@H]1CC=CC(=O)O1	25.8	7.9	4.1	3.8	
CCCCCCCCCCCCCCC[C@H](O)C[C@@H](O)C[C@@H](O)C[C@@H](O)C[C@@H](O)C[C@H]1CC=CC(=O)O1	8.1	5.4	4.2	3.6	CI (MCF7 [5]): 0.78; CI (MCF7 [6]): 1.34; Activity (HT-29 [7]): inactive; Activity (HT-29 [8]): inactive; Activity (HT-29 [9]): inactive; Activity (HT-29 [10]): inactive; Activity (HT-29 [11]): inactive
CCCCCCCCCCCCCCC[C@H](O)C[C@@H](O)C[C@@H](O)C[C@@H](O)C[C@@H](O)CCO	> 500	> 1500	> 1500	1.8	
CCCCCCCCCCCCCCC[C@@H](C[C@@H](O)C[C@@H](O)C[C@@H](O)C[C@@H](O)C[C@H]1CC=CC(=O)O1)OC(C)=O	5.8	3.8	2.9	4.5	CI (MCF7 [5]): 1.12; CI (MCF7 [6]): 1.04; Activity (HT-29 [7]): inactive; Activity (MCF7 [12]): inactive; Activity (HT-29 [8]): inactive; Activity (HT-29 [9]): inactive; Activity (HT-29 [10]): inactive; Activity (HT-29 [13]): inactive; Activity (HT-29 [14]): inactive; Activity (HT-29 [11]): inactive
CCCCCCCCCCCCCCC[C@@H](C[C@H](O)C[C@H](O)C[C@H](O)C[C@H](O)C[C@@H]1CC=CC(=O)O1)OC(C)=O	13.3	7.8	4.9	1.9	
CO[C@H]1C[C@@H]2CC[C@@H](C)[C@@](O)(O2)C(=O)C(=O)N2CCCC[C@H]2C(=O)O[C@H]([C@H](C)C[C@@H]2CC[C@@H](O)[C@H](OC)C2)CC(=O)[C@H](C)/C=C(\C)[C@@H](O)[C@@H](OC)C(=O)[C@H](C)C[C@H](C)/C=C/C=C/C=C/1C					Activity (HT-29 [15]): inactive; Ratio [16]: 6.6; Activity (HT-29 [17]): inactive; Activity (HT-29 [18]): inactive; Activity (HT-29 [19]): inactive; Activity (HT-29 [14]): inactive
CCCCCCCCCCCCCCC[C@H](C[C@H](O)C[C@H](O)C[C@H](O)C[C@H](O)C[C@@H]1CC=CC(=O)O1)OC(C)=O	9	4	2.4	3.6	
CCCCCCCCCCCCCCC[C@@H](C[C@@H](O)C[C@@H](O)C[C@@H](O)C[C@@H](O)CCO)OC(C)=O	162	> 1000	1280	2.8	
